Source: paper PMC6796888 (ACS Omega, 2019)
Values after ≈ are worked out from the molar mass of the structure shown.

Legend:
S. typhimurium MTCC 3224 [1] = assay: In vitro screening, % growth inhibition at 250 μg/mL; format: cell-based, Salmonella typhimurium; conditions: 24 h
Procedure, shortened: (§1)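 Test compounds dissolved in DMSO and diluted in test medium. Mid-log cultures diluted in nutrient broth to McFarland standard and treated with 250 μg/mL in 96-well plates, 37 °C, 160 rpm, 24 h. Growth read as OD at 580 nm; % inhibition calculated from absorbance against untreated growth. Run twice on different occasions.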

S. pneumoniae biofilm = assay: Biofilm assessment by XTT assay; format: cell-based, Streptococcus pneumoniae
S. typhimurium = assay: Synergistic assay with ciprofloxacin; format: cell-based, Salmonella typhimurium
E. faecalis MTCC 439 [2] = assay: MIC by broth microdilution; format: cell-based; conditions: Enterococcus faecalis, MTCC439
E. coli ATCC 25922 [3] = assay: Disk diffusion assay; format: cell-based, Escherichia coli
E. coli [4] = assay: Synergistic assay with ciprofloxacin; format: cell-based, Escherichia coli
E. coli cells = assay: Confocal laser microscopy with DAPI staining; format: cell-based, Escherichia coli; conditions: MIC of 4l for 3 h
S. typhimurium MTCC 3224 [5] = assay: MIC by broth microdilution; format: cell-based; conditions: Salmonella enterica, MTCC3224|TYPHIMURIUM
S. pneumoniae [6] = assay: Time–kill curve assay; format: cell-based, Streptococcus pneumoniae; conditions: up to 24 h
Procedure, shortened: (§2)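 Nutrient broth inoculated with about 2 × 10^6 cells of fresh culture, two-fold diluted and exposed to test compound at MIC or 2MIC; untreated control included. Incubation at 37 °C, 160 rpm. At 0, 2, 4, 8 and 24 h, 100 μL was diluted in sterile saline, 50 μL plated on nutrient agar and colonies counted after 24 h at 37 °C. Duplicate; mean log10 CFU/mL plotted against time.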

S. pneumoniae MTCC 655 [7] = assay: In vitro screening, % growth inhibition at 250 μg/mL; format: cell-based, Streptococcus pneumoniae
Procedure, shortened: as §1

S. pneumoniae [8] = assay: Growth kinetic studies; format: cell-based, Streptococcus pneumoniae; conditions: 2MIC and MIC
S. pneumoniae MTCC 655 [9] = assay: Spot assay; format: cell-based, Streptococcus pneumoniae; conditions: 2MIC, 6 h exposure
Procedure, shortened: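 Mid-log S. pneumoniae MTCC 655 harvested and diluted in sterile PBS to McFarland standard. 2 mL suspension exposed to test compound at 2MIC, MIC or 0.5MIC, 37 °C, 160 rpm, 6 h. 2 μL spots put on nutrient agar, 37 °C for 24 h, growth scored +/−. Ciprofloxacin-treated positive and untreated negative controls. Triplicate, three occasions.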

P. aeruginosa = assay: Synergistic assay with ciprofloxacin; format: cell-based
S. pneumoniae [10] = assay: Synergistic assay with ciprofloxacin; format: cell-based, Streptococcus pneumoniae
E. coli ATCC 25922 [11] = assay: MIC by broth microdilution; format: cell-based; conditions: Escherichia coli, ATCC25922
E. coli [12] = assay: Growth kinetic studies; format: cell-based, Escherichia coli; conditions: 2MIC and MIC
E. coli ATCC 25922 [13] = assay: In vitro screening, % growth inhibition at 250 μg/mL; format: cell-based, Escherichia coli
Procedure, shortened: as §1

E. coli biofilm [14] = assay: Biofilm assessment by XTT assay; format: cell-based, Escherichia coli; conditions: for reduction in absorbance (biofilm, XTT): 24 h
Procedure, shortened: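 Biofilms grown from 100 μL standardized cell suspension in nutrient broth with 0.5% extra glucose, 37 °C, 24 h, static. […] Washed again, XTT salt added for 90 min at 37 °C in the dark, A490 read. % inhibition taken from dose–response curves.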

S. pneumoniae MTCC 655 [15] = assay: MIC by broth microdilution; format: cell-based; conditions: Streptococcus pneumoniae, MTCC655
P. auroginosa MTCC 2453 [16] = assay: MIC by broth microdilution; format: cell-based, Pseudomonas auroginosa; conditions: Pseudomonas, MTCC2453
E. faecalis = assay: Synergistic assay with ciprofloxacin; format: cell-based, Enterococcus faecalis
E. coli biofilm [17] = assay: Biofilm formation assessment by SEM; format: cell-based, Escherichia coli; conditions: 24 h
Procedure, shortened: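 Sterile glass pieces (10 mm2) placed in nutrient broth with 0.5% extra glucose and inoculated with fresh E. coli primary culture. […] Glass washed with PBS and fixed overnight in 2.5% glutaraldehyde/2% paraformaldehyde in 0.1 M phosphate buffer pH 7.4. Washed, dried, imaged by SEM; untreated control included.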

Hemolytic assay = format: cell-based; conditions: human, human red blood cells (erythrocytes/PBS suspension)
Procedure, shortened: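 Human blood from a healthy donor was collected in EDTA and spun at 2000 rpm for 10 min at room temperature. Erythrocytes were PBS-washed, made into a 10% (v/v) suspension and diluted 1:10. Test compound (400–3.125 μg/mL in PBS) mixed with an equal volume of this suspension, 1 h at 37 °C, then spun.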

S. pneumoniae MTCC 655 [18] = assay: Disk diffusion assay; format: cell-based, Streptococcus pneumoniae
P. auroginosa MTCC 2453 [19] = assay: In vitro screening, % growth inhibition at 250 μg/mL; format: cell-based, Pseudomonas auroginosa
Procedure, shortened: as §1

E. coli [20] = assay: Time–kill curve assay; format: cell-based, Escherichia coli
Procedure, shortened: as §2

E. faecalis MTCC 439 [21] = assay: In vitro screening, % growth inhibition at 250 μg/mL; format: cell-based, Enterococcus faecalis
Procedure, shortened: as §1

[22] = S. typhimurium, 4l combined with CIP
[23] = P. aeruginosa, 4l combined with CIP
[24] = S. pneumoniae, 4l combined with CIP
[25] = E. faecalis, 4l combined with CIP

For `CNC1=C([N+](=O)[O-])C2(C(=O)Nc3ccccc32)C2=C(O1)C(=O)c1ccccc1C2=O` (stereo not drawn) [Compound 4l], the “% inhibition at 250 μg/mL” value (S. typhimurium MTCC 3224 [1]) was “complete inhibition”, the “effect on biofilm formation (XTT)” value (S. pneumoniae biofilm; even at MIC, 24 h) was “almost completely disrupted biofilm formation” and the “effect on biofilm formation (XTT)” value (S. pneumoniae biofilm; sub-MIC: MIC/2, MIC/4, MIC/8) was “significant reduction in biofilm formation”. For the same molecule, the FICI (S. typhimurium; [22]) was 1.01, the MIC in combination (S. typhimurium; [22]) was 3.90 µg/mL and the mode of interaction (S. typhimurium; [22]) was “indifferent (An FIC index result of >0.5 but <4 was considered indifferent)”. For the same molecule, the MIC (S. typhimurium; Salmonella enterica, TYPHIMURIUM, read-out: MIC alone) was 250 µg/mL, the MIC (E. faecalis MTCC 439 [2]) was 250 µg/mL (≈ 620 µM) and the “additional opaque zone of inhibition” value (E. coli ATCC 25922 [3]; 2MIC, MIC and 0.5MIC disks) was 3 ± 1 mm. The “clear zone of inhibition” value (E. coli ATCC 25922 [3]; disk with 0.5MIC (62.5 μg/mL)) was 14 mm, the “clear zone of inhibition” value (E. coli ATCC 25922 [3]; disk with 2MIC (250 μg/mL)) was 18 mm and the “clear zone of inhibition” value (E. coli ATCC 25922 [3]; disk with MIC (125 μg/mL)) was 17 mm. The FICI (E. coli [4]; E. coli, 4l combined with CIP) was 0.53, the MIC in combination (E. coli [4]; E. coli, 4l combined with CIP) was 3.90 µg/mL and the MIC (E. coli [4]; Escherichia coli, read-out: MIC alone) was 125 µg/mL. The “effect on E. coli cells under confocal microscopy (DAPI)” value (E. coli cells) was “reduction in the number of living cells”, the MIC (S. typhimurium MTCC 3224 [5]) was 250 µg/mL (≈ 620 µM) and the “killing activity (time–kill)” value (S. pneumoniae [6]; 2MIC) was “almost completely killed bacterial cells”. For the same molecule, the “killing activity (time–kill)” value (S. pneumoniae [6]; MIC) was “significant decrease in log10 CFU/mL”, the “% inhibition at 250 μg/mL” value (S. pneumoniae MTCC 655 [7]; S. pneumoniae MTCC 655, 250 μg/mL, 24 h) was “complete inhibition” and the inhibition at 250 µg/mL (S. pneumoniae MTCC 655 [7]; Streptococcus pneumoniae, MTCC655, 24 h, read-out: % inhibition at 250 μg/mL) was 100%. For the same molecule, the “continuous lag phase (no substantial growth)” value (S. pneumoniae [8]) was 24 h, the “growth in spot assay (in words)” value (S. pneumoniae MTCC 655 [9]) was “no S. pneumoniae growth” and the FICI (P. aeruginosa; [23]) was 1.06. For the same molecule, the MIC in combination (P. aeruginosa; [23]) was 15.63 µg/mL, the mode of interaction (P. aeruginosa; [23]) was “indifferent (An FIC index result of >0.5 but <4 was considered indifferent)” and the MIC (P. aeruginosa; Pseudomonas aeruginosa, read-out: MIC alone) was 250 µg/mL. For the same molecule, the FICI (S. pneumoniae [10]; [24]) was 0.29, the MIC in combination (S. pneumoniae [10]; [24]) was 3.90 µg/mL and the mode of interaction (S. pneumoniae [10]; [24]) was “synergistic (Synergy and antagonism were defined by FIC indices of <0.5 and >4, respectively)”. For the same molecule, the MIC (S. pneumoniae [10]; Streptococcus pneumoniae, read-out: MIC alone) was 125 µg/mL, the MIC (E. coli ATCC 25922 [11]) was 125 µg/mL (≈ 310 µM) and the “continuous lag phase (no substantial growth)” value (E. coli [12]) was 24 h. For the same molecule, the “% inhibition at 250 μg/mL” value (E. coli ATCC 25922 [13]; E. coli ATCC 25922, 250 μg/mL, 24 h) was “complete inhibition”, the inhibition at 250 µg/mL (E. coli ATCC 25922 [13]; Escherichia coli, ATCC25922, 24 h, read-out: % inhibition at 250 μg/mL) was 100% and the “reduction in absorbance (biofilm, XTT)” value (E. coli biofilm [14]; 2MIC (by order)) was 80%. For the same molecule, the “reduction in absorbance (biofilm, XTT)” value (E. coli biofilm [14]; 4MIC (first of 4MIC, 2MIC, MIC by order)) was 97%, the “reduction in absorbance (biofilm, XTT)” value (E. coli biofilm [14]; MIC (by order)) was 77% and the “effect on biofilm formation (XTT)” value (E. coli biofilm [14]; sub-MIC: MIC/2, MIC/4, MIC/8) was “significant reduction in biofilm formation”. For the same molecule, the MIC (S. pneumoniae MTCC 655 [15]) was 125 µg/mL (≈ 310 µM), the MIC (P. auroginosa MTCC 2453 [16]) was 125 µg/mL (≈ 310 µM) and the FICI (E. faecalis; [25]) was 0.27. For the same molecule, the MIC in combination (E. faecalis; [25]) was 3.90 µg/mL, the mode of interaction (E. faecalis; [25]) was “synergistic (Synergy and antagonism were defined by FIC indices of <0.5 and >4, respectively)” and the MIC (E. faecalis; Enterococcus faecalis, read-out: MIC alone) was 250 µg/mL. For the same molecule, the “biofilm appearance under SEM” value (E. coli biofilm [17]; 2MIC) was “very few scattered bacterial cells”, the “biofilm appearance under SEM” value (E. coli biofilm [17]; MIC) was “significant damage in biofilm formation” and the hemolysis at 1 h, 100 μg/mL (Hemolytic assay) was 13%. For the same molecule, the hemolysis at 1 h, 200 μg/mL (Hemolytic assay) was 20%, the hemolysis at 1 h, 400 μg/mL (Hemolytic assay) was 32% and the “additional opaque zone of inhibition” value (S. pneumoniae MTCC 655 [18]; 2MIC, MIC and 0.5MIC disks) was 3 ± 1 mm. The “clear zone of inhibition” value (S. pneumoniae MTCC 655 [18]; disk with 0.5MIC (62.5 μg/mL)) was 14 mm, the “clear zone of inhibition” value (S. pneumoniae MTCC 655 [18]; disk with 2MIC (250 μg/mL)) was 17 mm and the “clear zone of inhibition” value (S. pneumoniae MTCC 655 [18]; disk with MIC (125 μg/mL)) was 15 mm. For the same molecule, the “% inhibition at 250 μg/mL” value (P. auroginosa MTCC 2453 [19]; P. auroginosa MTCC 2453, 250 μg/mL, 24 h) was “complete inhibition”, the inhibition at 250 µg/mL (P. auroginosa MTCC 2453 [19]; Pseudomonas, MTCC2453, 24 h, read-out: % inhibition at 250 μg/mL) was 100% and the “killing activity (time–kill)” value (E. coli [20]; 2MIC, after 24 h) was “complete eradication”. The “killing activity (time–kill)” value (E. coli [20]; MIC, up to 24 h) was “significant decrease in log10 CFU/mL”, the “% inhibition at 250 μg/mL” value (E. faecalis MTCC 439 [21]; E. faecalis MTCC 439, 250 μg/mL, 24 h) was “complete inhibition” and the inhibition at 250 µg/mL (E. faecalis MTCC 439 [21]; Enterococcus faecalis, MTCC439, 24 h, read-out: % inhibition at 250 μg/mL) was 100%.
